PMC12634867 (Neoplasia (New York, N.Y.), 2025)
Where two headings read alike, the source gives them in different places.

Columns and labels:
cyclin E/CDK2 = conditions: read-out: in vitro IC50 against cyclin E/CDK2; cited from earlier work
cochlear explants = conditions: read-out: EC50 in cochlear explants; protection against cisplatin; cited from earlier work
CBA/CaJ mice [1] = experiment: multi-cycle cisplatin ototoxicity mouse model, ABR; type: in vivo
CBA/CaJ mice [2] = experiment: multi-cycle cisplatin ototoxicity mouse model, DPOAE; type: in vivo; conditions: any combination group
cyclin D1/CDK4 = conditions: read-out: in vitro IC50 against cyclin D1/CDK4; cited from earlier work
FVB mice = conditions: cited from earlier work
[3] = tested on: noise-induced hearing loss (NIHL) model; conditions: cited from earlier work
cyclin B1/CDK1 = conditions: read-out: in vitro IC50 against cyclin B1/CDK1; cited from earlier work
[4] = single dose, healthy male volunteers; cited from earlier work
phosphorylated Rb = conditions: cited from earlier work
mice = conditions: cited from earlier work
[5] = plasma pharmacokinetics of single oral AZD5438 dosing in mice; type: in vivo; conditions: CBA, mouse, 37.5 mg/kg
cyclin A/CDK2 = conditions: read-out: in vitro IC50 against cyclin A/CDK2; cited from earlier work
NCCIT cells = experiment: NCCIT cell confluence; type: cell-based, human; conditions: for IC50: read-out: IC50, NCCIT cells
CBA/CaJ mice [6] = experiment: multi-cycle cisplatin ototoxicity mouse model, survival and general condition; type: in vivo
SEM-1 cells = experiment: MTT cell viability, SEM-1; type: cell-based; conditions: ∼0.02-100 μM AZD5438 together with cisplatin, 24 h MTT
[7] = cited from earlier work
[8] = cited from earlier work; remark: listed apart in the source
[9] = tested on: NCCIT tumor-bearing SCID mice; experiment: NCCIT xenograft mouse model; type: in vivo
Procedure, shortened: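 Male SCID mice aged 12 wk were implanted s.c. with 1 × 10⁷ NCCIT cells in 1:1 Matrigel. At mean tumor size ~100 mm³, they were randomized into four groups (n = 10). […] Oral test compound or vehicle (10% DMSO/5% Tween-80/40% PEG-300/45% saline) was given b.i.d. on days 1–3. Cycles lasted 7 days, three in all. Caliper volumes normalized to baseline; two-way ANOVA with Tukey.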

CBA/CaJ mice [10] = experiment: multi-cycle cisplatin ototoxicity mouse model, hair cell counts; type: in vivo
[11] = clinical phase I tolerability, cancer patients; type: in vivo, human
JKT1 cells = experiment: MTT cell viability, JKT1; type: cell-based; conditions: ∼0.02-100 μM AZD5438 together with cisplatin, 24 h MTT
[12] = tested on: IMR-32, SH-SY5Y, SKN-AS, SHP-77, H115, A549, Kelly, JKT1, NCCIT; conditions: neuroblastoma, lung and testicular origins; cited from earlier work
CBA/CaJ model = CBA/CaJ model and retrospective human study; cited from earlier work

Cc1ncc(-c2ccnc(Nc3ccc(S(C)(=O)=O)cc3)n2)n1C(C)C [AZD5438]
IC50 (cyclin E/CDK2): 0.006 µM
EC50 (cochlear explants): 0.005 µM
ABR wave 1 amplitudes, protection vs cisplatin only (CBA/CaJ mice [1]; any combination group): no significant protection
ABR wave 1 latency, improvement vs cisplatin only (CBA/CaJ mice [1]; combination groups, all levels at 8 and 16 kHz): did not reveal significant improvements
DPOAE amplitudes input and output analysis, protection vs cisplatin only (CBA/CaJ mice [2]): no significant protection
DPOAE thresholds and amplitudes, protection vs cisplatin only (CBA/CaJ mice [2]): no significant protection
IC50 (cyclin D1/CDK4): 0.45 µM
protection against CIHL (FVB mice; oral 75 mg/kg once daily for three days): significantly protected against CIHL at 32 kHz
cisplatin-induced hearing loss (ABR thresholds at 32 kHz) (FVB mice; transtympanic 50 µM, one hour before and 24 h after cisplatin): significantly attenuated cisplatin-induced hearing loss
protection in NIHL model, co-treatment with dabrafenib ([3]; AZD5438 and dabrafenib, preservation at 8, 16 and 32 kHz): enhanced protection
auditory thresholds in NIHL model ([3]; oral 75 mg/kg): improved auditory thresholds at 8 and 16 kHz
IC50 (cyclin B1/CDK1): 0.016 µM
maximum tolerated dose (MTD) [4]: 80 mg
time after administration within which phosphorylated Rb was modulated (phosphorylated Rb): 1 to 3 h
cisplatin-induced nephrotoxicity (mice): protected against cisplatin-induced nephrotoxicity
Cmax [5]: 1470 ± 916 ng/mL
concentration at 2 h [5]: 621 ± 305 ng/mL
concentration at 3 h [5]: 510 ± 135 ng/mL
IC50 (cyclin A/CDK2): 0.045 µM
IC50 (NCCIT cells; Homo sapiens, NCCIT, 40 h): 1.38 µM
cell death of combination vs either drug alone (NCCIT cells; cisplatin 5 μM + AZD5438 3 μM, 40 h): significantly higher cell death
adverse effects based on body weight or behavior (CBA/CaJ mice [6]; co-treated animals (Fig. 2, Fig. 3)): no significant adverse effects
mortality during the entire experiments (CBA/CaJ mice [6]; multi-cycle cisplatin + AZD5438 b.i.d.): Only a few mice mostly in the cisplatin + 37.5 mg/kg AZD5438 group died
interference with cisplatin tumor cell loss, SEM-1 (SEM-1 cells): no substantial interferences
well tolerated dose ([7]; cancer patient cohort, QID one day weekly): ≤ 90 mg
non-tolerated dose (NTD) ([7]; cancer patients, four times (QID) for one day per week): > 90 mg
non-tolerated dose (NTD) ([7]; cancer patients, four times daily for at least 14 and 28 consecutive days): 40 mg
adverse events ([7]; continuous dosing, 40 mg QID, cancer patients): gastrointestinal in origin, including profound anorexia and fatigue in some patients, accompanied by nausea and vomiting
dose-dependent linear Cmax values ([8]; oral, animal and human studies): 5 to 1,000 ng/mL
Tmax ([8]; plasma, single oral dose): 30 to 180 min
tumor volume, cisplatin + AZD5438 vs cisplatin only ([9]; 9.4 mg/kg b.i.d. oral + cisplatin 3 mg/kg): no significant differences
tumor volume ([9]; AZD5438 only, 9.4 mg/kg b.i.d. oral, vs vehicle): increased at similar rates
body weight ([9]; cisplatin + AZD5438 vs cisplatin only): trend of body weight loss more than the cisplatin only group, although insignificantly
survival ([9]; combination group and AZD5438 only group, 9.4 mg/kg b.i.d.): several deaths occurred
reduction of cisplatin-induced outer hair cell loss (CBA/CaJ mice [10]; AZD5438 co-treated groups, 32 kHz region): did not significantly reduce cisplatin-induced outer hair cell loss
inner hair cell loss (CBA/CaJ mice [10]; all groups): none of the groups caused any inner hair cell loss
estimated MTD ([11]; cancer patients, four times daily (QID), conjectured from NTDs): 20 to 90 mg
human equivalent (tolerated) mouse dose ([11]; extrapolated from tolerated Cmax): ≤ 9.4 mg/kg
Cmax ([11]; human, plasma, oral): < 300 ng/mL
interference with cisplatin tumor cell loss, JKT1 (JKT1 cells): no substantial interferences
interference with cisplatin's tumor killing in nine cancer cell lines [12]: does not interfere

CC(C)c1c(C(=O)Nc2ccccc2)c(-c2ccccc2)c(-c2ccc(F)cc2)n1CC[C@@H](O)C[C@@H](O)CC(=O)O [atorvastatin]
auditory protection (CBA/CaJ model): 5–8 dB

N.N.[Cl][Pt][Cl] [cisplatin, cis-diamminedichloroplatinum (II)]
auditory threshold elevations (FVB mice; single IP cisplatin 30 mg/kg, 8, 16 and 32 kHz): 5–20 dB
IC50 (NCCIT cells; single agent, confluency over 40 h): 9 µM
tumor volume ([9]; cisplatin only, 3 mg/kg, two days per week): completely obliterated the tumor volumes
